Only some compounds are listed: those with a hit (about 6.3% of all), similar ones and a draw of the others.
M1 antagonist: antagonists of rat M1 muscarinic receptor; P08482; CHO-M1 cells, Fluo-4 calcium, ACh EC80 antagonist mode; hits give low values; B-score at 10 µM; 64,000 compounds, 3.4% hits;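 active = calcium fluorescence response, raw or row-and-column corrected B-score, differing from the plate sample mean either way at a set confidence level, mostly lower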
SF1 activator: SF-1 (human) activation; AID 522; CHO-K1 Gal4-SF-1 LBD luciferase reporter; % increase over DMSO SF-1-specific signal; activation, % at 10 µM; 65,000 compounds, 1.9% hits;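 active = activation above the mean activation of all tested compounds plus 3 SD, cut at about 50% in these data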
Target sequence (Q13285 whole entry, looked up, the tested form may be a part): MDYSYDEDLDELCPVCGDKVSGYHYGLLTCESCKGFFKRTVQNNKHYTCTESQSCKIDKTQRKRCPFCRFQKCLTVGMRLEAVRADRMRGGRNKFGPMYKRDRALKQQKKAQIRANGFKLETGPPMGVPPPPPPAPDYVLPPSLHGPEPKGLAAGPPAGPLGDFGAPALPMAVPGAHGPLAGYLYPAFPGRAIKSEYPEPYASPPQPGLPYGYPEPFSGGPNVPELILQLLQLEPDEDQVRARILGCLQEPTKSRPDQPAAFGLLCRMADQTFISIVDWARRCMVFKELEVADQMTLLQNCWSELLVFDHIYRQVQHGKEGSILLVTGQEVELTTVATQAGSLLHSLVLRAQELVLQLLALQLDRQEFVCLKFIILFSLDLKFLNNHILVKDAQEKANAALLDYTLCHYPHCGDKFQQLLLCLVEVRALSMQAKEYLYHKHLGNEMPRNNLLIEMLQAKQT
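Test system: transient Gal4-SF-1 LBD reporter, CHO-K1; Amount: 4,000 CHO-K1 cells per well; Doses: 10 µM only; Timing: compound exposure 20 h at 37 °C; Signal: luciferase light emission; Read-out basis: percent activation relative to DMSO median and mock-transfected background; Control set: DMSO negative control and −SF1 background wells; Replicates: one test per compound.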
RORa activator: activators of human nuclear receptor RORA | P35398 | CHO-K1 Gal4-RORA LBD luciferase reporter, luminescence; percent increase over mock-subtracted basal signal | activation, % at 10 µM | AID 560 | 65,000 compounds, 1.5% hits;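 active = activation above the mean of all tested compounds plus 3 SD, cut at about 49% in these data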;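 note: 0% = DMSO-treated RORA cells and 100% = added signal equal to DMSO minus mock-transfected cells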
MT1-MMP txn act: MT1-MMP promoter transcription activation. 86,000 compounds, 0.16% hits. activation factor at 10 µM. HT1080 MT1-MMP promoter luciferase reporter, luminescence, overnight; hits give high values;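 active = activation factor of at least 2 for MT1-MMP transcription at 10 µM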
M1 ag: activates the M1 muscarinic receptor | CHO-M1 cells, Fluo-4 calcium fluorescence, agonist mode; hits give high values | 64,000 compounds, 3% hits | B-score at 10 µM;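 active = fluorescence rise, raw or as B-score row- and column-corrected plate score, outside the 99.7% band of its plate's samples, either direction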
M1 ag confirm: confirmation of rat M1 muscarinic receptor agonists; fluorescence change (max-min) at 10 µM; shares compounds with M1 ag; AID 1488; CHO-M1 cells, Fluo-4 calcium fluorescence, agonist mode; actives lie on both sides; 1,700 compounds, 19% hits;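 active = fluorescence change differs from the solvent-only DMSO control mean at a set confidence level in both duplicate runs; inconclusive = differs from solvent-only control mean in just one of two runs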;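 note: an EC20 dose of acetylcholine follows compound addition during the same imaging run; raw fluorescence intensity difference in instrument units with no normalization to controls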
M4 ag counter: rat M4 muscarinic agonism, M1 counter-screen; fluorescence change (max-min) at 10 µM; shares compounds with M1 ag; CHO M4/Gqi5 cells, Fluo-4 calcium fluorescence, agonist mode; actives lie on both sides; 1,700 compounds, 9% hits;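 active = fluorescence change differing from the plate's solvent-only control wells at 99.7% confidence in both duplicates, whether higher or lower; inconclusive = differs from solvent controls in only one of two duplicates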
* hit, by the source's call; ? = inconclusive; . = no result shown.

SMILES	M1 antagonist	SF1 activator	RORa activator	MT1-MMP txn act	M1 ag	M1 ag confirm	M4 ag counter
CCc1ccccc1NC(=O)CSc1nnc(Cn2nnc3ccccc32)n1C	.	.	.	1.1	.	.	.
CCCn1c2c(c(O)c(C(=O)Nc3ccc(C)cn3)c1=O)CCCC2	0.38	-2	-6	1	-0.55	.	.
O=S(=O)(NC1CCCCC1)c1ccc(Cl)s1	-0.44	5	-19	1.1	0.22	.	.
CCCc1nnc(NC(=O)CCC(=O)N2CCN(CCOc3ccc(C)cc3)CC2)s1	-1.6	-12	-11	1.1	20*	-7.2	-35
CCCCOC(=O)/C(=C\c1ccc([N+](=O)[O-])o1)NC(=O)c1ccccc1	.	.	.	1.1	.	.	.
CCN(CC)S(=O)(=O)c1ccc2oc(SCC3CN=C(c4ccc(OC)cc4)S3)nc2c1 (configuration not stated)	-0.81	-40	-9	1.2	8.1*	-32*	?
CCOC(=O)C1=C(C)N(CCCCCC(=O)O)C(=O)NC1c1ccccc1OS(=O)(=O)c1ccccc1[N+](=O)[O-] (configuration not stated)	.	.	.	1.3	.	.	.
COc1ccc(NC(C)=O)cc1NC(=O)CN1CCN(CC(=O)Nc2ccccc2Cl)CC1	-0.035	18	2	1.1	4*	?	-71
O=C(NC1(C(F)(F)F)C(=O)Nc2c1c(=O)[nH]c(=O)n2Cc1ccco1)C1CCCCC1 (configuration not stated)	0.76	-1	-18	1.1	0.021	.	.
CCCCS(=O)(=O)Nc1ccc(Cc2ccncc2)cc1	0.047	14	-18	1	3.2*	?	-39
Cc1ccc2c(c1)nnn2C1CCN(CC(=O)Nc2ccccc2N2CCOCC2)CC1	-0.047	2	3	1.3	2.9*	-12	-5.7
N#CC1(c2nc3ccccc3[nH]2)CC1c1ccc2c(c1)OCO2 (configuration not stated)	0.29	9	19	1.2	2.9*	-34*	-82
O=C(Nc1ccc(N2CCOCC2)c(Cl)c1)c1ccc(Br)o1	-2.5*	67*	55*	1.3	11*	-8.3	-16
CSCC[C@H](NC(=O)CCNC(C)=O)c1nc2ccccc2[nH]1	.	.	.	1	.	.	.
CCOc1ccc(C2C(C#N)=C(N)Oc3n[nH]c(C)c32)cc1OC(=O)C1CC1 (configuration not stated)	1.2	22	7	1.1	4.6*	1.2	-19
COc1ccc2c(c1OC)C(=O)N1c3ccccc3C(=O)N(c3ccccc3F)C21 (configuration not stated)	0.095	15	-25	0.9	9.3*	-26*	-92*
c1ccc2[nH]c(SN3CCOCC3)nc2c1	0.04	-10	0	.	-0.6	.	.
COc1cccc(C(=O)Nc2ccc(C)cc2)c1	-0.056	17	28	0.8	-0.037	.	.
N=c1nc(N2CCCCC2)cc(N)n1O	-0.32	-6	-13	1.2	10*	-4.4	-26
CCn1c(=O)c(C2=NS(=O)(=O)c3ccccc3N2)c(O)c2ccccc21	0.39	-22	-4	1.1	1.1	.	.
O=c1[nH]c2ccccc2n1CCCOc1ccccc1	-0.00036	11	26	1.1	-0.53	.	.
COc1ccc(CN2C(=O)NC3(CCCCCC3)C2=O)cc1F	-0.29	16	-11	1.1	0.0083	.	.
COc1ccc(Cc2nnc(SCC(=O)N3CCN(c4ccccc4)CC3)o2)cc1	-0.0076	-11	17	1.1	-1.5	.	.
Cc1cc2cc(CCNC(=O)c3ccc(S(=O)(=O)N4CCOCC4)cc3)c(=O)[nH]c2cc1C	-1.9	10	17	1.3	6.7*	?	-67
COc1cc(-c2nc3cnccn3c2Nc2ccc3c(c2)OCCO3)ccc1O	0.26	18	25	1.3	3.5*	-4.2	?
CCCCOC(=O)C(C#N)c1nc2ccccc2nc1N1CCN(Cc2ccc3c(c2)OCO3)CC1 (configuration not stated)	-0.23	-9	-5	1	14*	31	6.1
CCOc1cc(NC(=O)C2CC2)c(OCC)cc1NC(=O)c1cccnc1	0.32	0	-22	1.7	-1.1	.	.

Source: PubChem
